One assay addresses CP-AMPARs (Rattus norvegicus, UniProt P19491). In words: Whole-cell recordings, other NMDAR channel blockers on CP-AMPARs. The note with it: for Inhibitory effect on CP-AMPARs at hundreds of micromolar concentrations: hundreds of micromolar (10 and 100 µM shown in Fig. S1), 10 mM glutamate. The class given is cell-based.
In the next assay the target is GluA2(Q) (Rattus norvegicus, UniProt P19491). In words: Whole-cell patch-clamp, glutamate-induced currents, GluA2. It counts as cell-based. To be noted: 500 µM memantine, 10 mM glutamate, no auxiliary subunit, no CTZ. The gist of the method:
(§1)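 HEK-293T cells were transfected with GluA2(Q), GluA2(Q)/γ2 or GluA2(Q)/γ8 plus GFP, replated in NBQX medium, and recorded 24–48 h later. Whole-cell clamp at −60 mV, room temperature; CsF/CsCl/EGTA internal and NaCl/KCl/CaCl2/HEPES external, both pH 7.4. […] IC50 came from a Hill fit of steady-state inhibition; ≥3 recordings from ≥3 days.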
On the technique in general: The patch-clamp technique gives a direct electrical read-out from membranes.

In the next assay the target is GluA2(Q)/γ2 (UniProt P19491+Q9Y698, E306D/I257V/N307S/S313A). Described as above. The class given is cell-based, rat. To be noted: 10 mM glutamate. The gist of the method: as §1
For another assay, the target named is GluA2(Q)/γ8 (UniProt P19491+Q8WXS5). The assay is described as above. To be noted: 500 µM memantine, 10 mM glutamate. It counts as cell-based, rat. The gist of the method: as §1
For assay [1], the target named is GluA2(Q) in the presence of CTZ (Rattus norvegicus, UniProt P19491). Briefly: Whole-cell patch-clamp, GluA2. It counts as cell-based. To be noted: 500 µM memantine, 100 μM CTZ, 10 mM glutamate.
A further assay has as its target GluA2(R)/γ2 (Rattus norvegicus, UniProt P19491, Q607R). Briefly: Whole-cell patch-clamp, glutamate-induced currents, CI-AMPAR GluA2. It counts as cell-based. The note with it: 10 mM glutamate.
Another assay deals with GluA1/γ2 (Homo sapiens, UniProt P42261). In words: Whole-cell patch-clamp, glutamate-induced currents, GluA1/γ2. The class given is cell-based. The gist of the method:
(§2)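 HEK-293T cells at 40–50% confluency were lipofectamine-transfected with GluA1, or GluA1 plus GluA2(R), co-transfected with γ2 or γ8 and GFP. Cells were replated after 4–6 h in NBQX-containing medium and recorded 24–48 h post-transfection. […] IC50 came from a Hill fit of steady-state current inhibition versus concentration; ≥3 recordings over ≥3 days.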

A further assay concerns the target GluA1/γ8 (Homo sapiens, UniProt P42261). Briefly: Whole-cell patch-clamp, glutamate-induced currents, GluA1/γ8. It counts as cell-based. The gist of the method: as §2
In a further assay the target is GluA1-GluA2(R)/γ2 (UniProt P19491+P42261, Q607R). In words: Whole-cell patch-clamp, co-expression of GluA1 and GluA2. It counts as cell-based. The gist of the method: as §2
In assay [2] the target is GluA2(Q) subunit of GluA2-γ2EM (rat) (UniProt P19491). In words: cryo-EM structure.

Several values for one entry are separate records, joined by “and”; a condition that tells them apart may be missing. Equal entries are not always repeated.

GluA1/γ8, sequence (P42261 19-906, species assumed): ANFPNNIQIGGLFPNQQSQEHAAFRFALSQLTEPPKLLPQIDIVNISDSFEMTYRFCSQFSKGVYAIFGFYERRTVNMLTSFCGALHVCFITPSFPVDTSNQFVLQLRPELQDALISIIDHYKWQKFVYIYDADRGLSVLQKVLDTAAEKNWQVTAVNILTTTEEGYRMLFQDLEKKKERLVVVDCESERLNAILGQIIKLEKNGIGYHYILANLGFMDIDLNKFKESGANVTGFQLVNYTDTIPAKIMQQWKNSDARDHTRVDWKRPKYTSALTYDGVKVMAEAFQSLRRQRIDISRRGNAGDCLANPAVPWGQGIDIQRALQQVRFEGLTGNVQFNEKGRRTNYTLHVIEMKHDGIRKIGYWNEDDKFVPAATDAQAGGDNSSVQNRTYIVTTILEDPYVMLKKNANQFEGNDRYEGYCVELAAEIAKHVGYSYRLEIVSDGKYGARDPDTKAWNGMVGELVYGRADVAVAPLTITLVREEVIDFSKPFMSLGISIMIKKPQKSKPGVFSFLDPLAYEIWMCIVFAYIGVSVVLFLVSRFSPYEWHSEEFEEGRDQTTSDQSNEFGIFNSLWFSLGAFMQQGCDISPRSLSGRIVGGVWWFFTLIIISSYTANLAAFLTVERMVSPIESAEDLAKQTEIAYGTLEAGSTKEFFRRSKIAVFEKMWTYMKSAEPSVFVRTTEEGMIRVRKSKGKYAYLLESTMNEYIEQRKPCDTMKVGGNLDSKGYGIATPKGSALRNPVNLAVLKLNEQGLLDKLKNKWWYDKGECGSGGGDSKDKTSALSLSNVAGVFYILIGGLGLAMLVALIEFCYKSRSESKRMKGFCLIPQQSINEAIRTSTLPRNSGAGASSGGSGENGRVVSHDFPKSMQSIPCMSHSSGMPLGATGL
GluA1/γ8, sequence (Q8WXS5 whole entry partner, species assumed): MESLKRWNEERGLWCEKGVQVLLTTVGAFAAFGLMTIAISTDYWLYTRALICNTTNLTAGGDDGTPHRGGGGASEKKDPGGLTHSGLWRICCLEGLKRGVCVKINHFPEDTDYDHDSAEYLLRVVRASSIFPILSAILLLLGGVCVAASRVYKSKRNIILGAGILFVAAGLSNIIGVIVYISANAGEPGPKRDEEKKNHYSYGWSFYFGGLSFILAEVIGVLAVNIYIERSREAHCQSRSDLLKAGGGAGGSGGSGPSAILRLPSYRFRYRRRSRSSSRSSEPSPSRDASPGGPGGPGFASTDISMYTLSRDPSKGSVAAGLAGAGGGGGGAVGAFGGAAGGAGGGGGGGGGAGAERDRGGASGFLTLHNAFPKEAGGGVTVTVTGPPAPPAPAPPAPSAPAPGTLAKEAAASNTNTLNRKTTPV
GluA1/γ2, sequence (P42261 19-906, species assumed): as the sequence (P42261 19-906, species assumed) above
GluA1/γ2, sequence (Q9Y698 whole entry partner, species assumed): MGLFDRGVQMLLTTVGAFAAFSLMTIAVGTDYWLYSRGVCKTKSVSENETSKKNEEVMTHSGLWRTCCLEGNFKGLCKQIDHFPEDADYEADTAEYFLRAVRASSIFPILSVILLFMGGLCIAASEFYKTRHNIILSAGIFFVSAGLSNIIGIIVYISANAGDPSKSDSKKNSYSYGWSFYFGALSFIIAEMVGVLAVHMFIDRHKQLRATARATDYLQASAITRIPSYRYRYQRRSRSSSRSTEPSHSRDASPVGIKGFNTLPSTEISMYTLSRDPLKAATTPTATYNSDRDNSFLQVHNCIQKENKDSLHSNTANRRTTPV

As to `C[C@]12N[C@H](Cc3ccccc31)c1ccccc12` [MK801], at CP-AMPARs, the “Inhibition of CP-AMPARs in the concentration range where they inhibit NMDARs” value is on record as “do not show significant inhibition” and the “Inhibitory effect on CP-AMPARs at hundreds of micromolar concentrations” value is “minimal inhibitory effect”.

With `CNC1(c2ccccc2Cl)CCCCC1=O` (stereo not drawn) [ketamine], on CP-AMPARs, the “Inhibition of CP-AMPARs in the concentration range where they inhibit NMDARs” value was “do not show significant inhibition” and the “Inhibitory effect on CP-AMPARs at hundreds of micromolar concentrations” value is listed as “minimal inhibitory effect”.

The term IC50 denotes the concentration needed to halve the response being measured. Turning to `CC12CC3CC(C)(C1)CC(N)(C3)C2` [memantine, Memantine], the “Inhibition of whole-cell currents of GluA2(Q) in isolation” value at GluA2(Q) is “did not show any significant inhibition”. Besides, the “Effect on peak and steady-state currents of GluA2(Q)/γ2” value on GluA2(Q)/γ2 (500 µM memantine) was “inhibited”. The IC50 against GluA2(Q)/γ2 (IC50 for memantine inhibition of GluA2(Q)/γ2, HEK-293 cells, steady-state current, −60 mV) was 49.3 µM and 49 µM; against GluA1/γ2 it was 15 ± 2 µM; against GluA1/γ8, 10 ± 2 µM; against GluA1-GluA2(R)/γ2, 697 ± 149 µM. In addition, at GluA2(Q)/γ8, the “Effect on peak and steady-state currents of GluA2(Q)/γ8” value is recorded as “inhibited”. In addition, the “Effect on steady-state currents of GluA2(Q) with CTZ” value in [1] is listed as “showed inhibition of the steady-state currents”. Besides, the “Inhibitory effect on GluA2(R)/γ2 at 500 µM” value at GluA2(R)/γ2 (500 µM memantine) is on record as “only a minor inhibitory effect”. In addition, the “Inhibition of GluA2(R)/γ2 currents at saturating concentrations” value at GluA2(R)/γ2 (saturating concentrations of memantine) is recorded as “only partial inhibition”.

The term stoichiometry N denotes a count of units in the complex or per binding partner. Regarding “GluA2(Q) subunit of GluA2-γ2EM (from UniProt P19491-2 22-883) (receptor)”, the stoichiometry N in assay [2] came out at 4.
